# Glyco luc inh: blocks N-linked glycosylation in D54 reporter cells; D54 ERlucT glycosylation luciferase reporter, 24 h; percent of 100 nM tunicamycin response; reporter increase, % at 12.5 µM; 360,000 compounds, 0.23% hits; AID 588692;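 active means mean luciferase reporter signal, scaled so untreated is 0 and the glycosylation-blocking control 100, at or above a set limit in every replicate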;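 further: luciferase carries N-glycosylation sites so blocking glycosylation raises the light; 0% = median of neutral control wells and 100% = median of 100 nM tunicamycin wells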
# T cell modulator: T cell immune modulation candidate; 330,000 compounds, 0.068% hits; AID 2052; 2C CD8+ T cell-vesicle binding, flow cytometry; active compounds read low; response (vesicle binding), % at 7 µM;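 active means response, share of CD8 T cells binding vesicles, and their 90th percentile fluorescence all below set limits, cut at about 80% in these data, passing the limit was not always enough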;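 further: values below 100% mean blocked vesicle binding to the CD8+ T cells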
#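 incubation = binding step 1.5 h, 37 °C, antibody labelling 20 min, ice | test system = 2C mouse CD8+ T cells | read-out basis = percent CD8+ FL2 mean versus row control | controls = Peptide-free naked vesicles (low) and QL9 vesicles with 0.7% DMSO vehicle (high) | detection = flow cytometry of vesicle-bound cells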
# ALR H2O2 inh: human ALR oxidase inhibition via reduced H2O2. inhibition, % (no concentration beside the values). 290,000 compounds, 3.8% hits. P55789. purified ALR, DTT oxidation, H2O2 HRP-luminol luminescence;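 active means mean replicate inhibition above about 79%, with every replicate also reaching it, limit read from the data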
# Target sequence (P55789 whole entry, looked up): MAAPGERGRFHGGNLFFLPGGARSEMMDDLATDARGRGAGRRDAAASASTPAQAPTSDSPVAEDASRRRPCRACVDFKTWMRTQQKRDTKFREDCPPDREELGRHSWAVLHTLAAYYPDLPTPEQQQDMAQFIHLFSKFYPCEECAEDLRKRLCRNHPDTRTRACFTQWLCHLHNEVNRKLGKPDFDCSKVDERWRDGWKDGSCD
# The depositor's hits bear a star; i = inactive; . = no result given. Many of the other results were omitted from the sample, so hits are more common in it than they were.
SMILES,Glyco luc inh,T cell modulator,ALR H2O2 inh
COc1cc([C@@H]2OC[C@@H]3[C@H]2CO[C@@H]3c2ccc3c(c2)OCO3)ccc1O,0,233,13
O=C(CSc1nnc(-c2ccco2)n1Cc1ccccc1)c1ccccc1,-1,251,19
CCOC1=C/C(=C/c2c(N)n3nc(CC(=O)N4CCCC4)sc3nc2=O)C=CC1=O,2,717,99*
OCCN1CCN(c2ncnc3c2ncn3[C@H]2CN(Cc3cccs3)C[C@@H](CO)O2)CC1,0,.,.
CCC(=O)Nc1nc(C)c(-c2csc(Nc3cccc(C(=O)O)c3)n2)s1,1,190,88*
O=C(CCN1C(=O)c2ccccc2S1(=O)=O)N1CCN(c2ccccc2)CC1,0,416,88*
CC1Cc2nc(SCC(=O)N3CCOCC3)n(-c3ccccc3)c(=O)c2S1 (stereo not drawn),2,360,99*
CCN(CC)c1nc(C(F)(F)F)nc2c1nnn2Cc1ccccc1,-5,156,1
OCn1ncn(-c2ccccc2)c1=S,1,424,92*
COc1cc(OC)cc(-c2nnc(NC(=O)c3ccc4c(c3)OCCO4)o2)c1,6,506,-4
Cc1cc(=O)oc2cc(OCC(=O)NC3(C#N)CCCCC3)ccc12,-1,.,.
CCOC(=O)c1cnc2c(ccc3ccccc32)c1NCCCN(C)C,98*,350,-18
CC(C)Cc1ccccc1O,.,731,-2
COc1ccc(-c2ccc(NS(=O)(=O)c3cc([N+](=O)[O-])ccc3C)cc2)nn1,2,630,-5
CN(C)c1ccc(/C=C(\C#N)c2ccccc2)cc1,-8,.,.
O=C(NCCc1ccco1)C(=O)NCC1OCCCN1S(=O)(=O)c1cc(F)ccc1F (stereo not drawn),-1,181,-5
CCOC(=O)N1CCC(NC(=O)CS(=O)(=O)Cc2nc(-c3ccc(C)cc3)oc2C)CC1,0,460,3
O=C(CSc1ccc(-c2ccccn2)nn1)Nc1ccc(F)c(F)c1,-7,183,-2
COc1cccc(CNC(=O)CCC2CCCN(c3cc(C)nc(N4CCCC4)n3)C2)c1 (stereo not drawn),2,130,-6
COc1ccc(C(=O)N/N=C/c2ccc(N3CCOCC3)s2)cc1OC,2,362,93*
O=C(NCc1ccco1)c1cnc2ccccn2c1=O,3,348,-9
Cc1ccc(/C(O)=C2/C(=O)C(=O)N(c3ccccn3)C2c2cccc([N+](=O)[O-])c2)cc1 (stereo not drawn),5,206,11
Oc1ccc(-c2nc3ncccn3c2Nc2ccc3c(c2)OCO3)cc1,3,206,99*
N#C/C(=N\Nc1ccc(Cl)cc1)C(N)=S,-2,i,94*
COCCN=c1scc(-c2ccccc2)n1/N=C/c1c[nH]c2ccccc12,4,160,25
SMILES,Glyco luc inh,T cell modulator,ALR H2O2 inh
COc1ccccc1C(=O)NCC(=O)N1CCN(S(=O)(=O)c2ccc3c(c2)OCCO3)CC1,1,321,-47
Cc1ccc(-n2cnc3cc(NCc4cccs4)ccc32)cc1,-1,320,21
COc1ccc(NC(=O)c2cc3c(s2)CCC3)cc1S(=O)(=O)N1CCOCC1,-5,141,99*
Cc1ccc(Cn2c(N/N=C/c3ccncc3)nc3c2c(=O)n(C)c(=O)n3C)cc1,8,879,97*
CC(NC(=O)C(=O)N1CCCCC1)C(c1cccs1)N1CCN(c2ccc(F)cc2)CC1 (stereo not drawn),-2,i,98*
O=C(CNCC1CCCCC1)Nc1ccc(N2CCCCC2)cc1,.,73,98*
Cc1nc(-c2cccc(S(=O)(=O)N3CC(C)CC(C)C3)c2)cs1 (stereo not drawn),2,259,-1
CCc1nc(C(N)=O)c2[nH]c(=O)n(-c3ccc(OC)cc3OC)c2n1,2,332,-18
O=C(CSc1c2c(nc3ccccc13)CCC2)N1CCCC1,-1,514,98*
CN(C(=O)CCN1C(=O)C(C)(C)Nc2ccccc21)c1ccccc1,-1,219,55
Cc1cc(N(C)Cc2ccccc2)nc(-c2ccccc2)n1,5,531,.
O=C(NCc1ccccc1Cl)C1CCC(CNc2c(N3CCOCC3)c(=O)c2=O)CC1 (stereo not drawn),0,630,-4
O=C(C[C@@H]1C/C=C\CC[C@H](Cc2ccc(F)cc2)C(=O)OC[C@@H](Cc2ccccc2)NC1=O)NCCO,-1,280,-4
COc1ccc(-c2cc3nc(NCCNC(C)=O)n(C)c(=O)c3s2)c(C)c1,-2,.,.
CCOC(=O)C1(CC2CC2)CCN(C(=O)c2cc(C)nc3ccc(CC)cc23)CC1,0,i,-8
COc1ccc2c(c1OC)C(=O)OC2CC(=O)c1ccc(O)cc1 (stereo not drawn),2,204,22
COc1ccc(-c2csc(C(C)(NC(C)=O)c3ccccc3)n2)cc1 (stereo not drawn),-1,.,.
Cc1cc(=O)[nH]c(SCC(=O)Nc2ccc(F)c([N+](=O)[O-])c2)n1,2,313,98*
Cc1cccc(CSC(=N)N)c1,5,382,39
COc1cc(CNc2ccc3c(c2)CCC3)cc(OC)c1O,-1,347,99*
COc1ccc(S(=O)(=O)Nc2ccc(-n3cnnn3)cc2)cc1[N+](=O)[O-],4,584,.
Cn1c2ccccc2c(=O)c2c(=O)n(-c3ccc(F)cc3)c(C3CCCCC3)nc21,1,.,.
C[C@@H]1CN([C@H](C)CO)C(=O)CCCn2cc(nn2)CO[C@H]1CN(C)S(=O)(=O)c1ccc(F)cc1,1,.,.
Cc1nnc(N2C(=O)C(O)=C(C(=O)c3ccco3)C2c2ccc(F)cc2)s1 (stereo not drawn),2,357,71
Oc1c(Cl)cc(Cl)cc1C=Nc1ccc(N2CCOCC2)cc1,5,30,23
SMILES,Glyco luc inh,T cell modulator,ALR H2O2 inh
CCCNC(=O)C1CCC(CNS(=O)(=O)c2ccc3c(c2)N(C(C)=O)CCO3)CC1 (stereo not drawn),-2,471,-4
C=CCNC(=O)c1ccc(CSc2nc3ccccc3s2)cc1,-3,295,99*
Cc1ccc(NC(=O)CSc2nc(O)cc(=O)n2-c2ccc(C)cc2)cc1,1,482,100*
O=C(CNC1CCCC1)Nc1ccc(N2CCCCCC2)cc1,-9,379,.
CC(C)N1CCC(N2CCN(C3CCCCC3)CC2CCO)CC1 (stereo not drawn),0,188,-3
COc1ccc(C(=O)NC(=S)SCC(=O)O)cc1,-1,241,.
O=C(Nc1ccccc1)c1ccc(Br)c(S(=O)(=O)Nc2ccccn2)c1,0,143,-13
COc1ccc(CNC(=O)CSc2ncnc3ccccc23)cc1OC,-3,443,89*
O=C(NC1CCCC1)C1CCN(c2cnccn2)CC1,1,193,.
OCCN1CCN(c2ncnc3sc4c(c23)CCCC4)CC1,-3,278,-15
C/C(=N\NS(=O)(=O)c1ccc(Br)cc1)c1ccc2c(c1)OCO2,3,414,31
Nc1nonc1NC(=O)CSc1nc2ccccc2s1,1,170,98*
C[C@@H]1CN([C@@H](C)CO)C(=O)CCCn2nncc2CO[C@@H]1CN(C)C(=O)c1ccncc1,2,.,.
Cc1ccccc1Nc1c(-c2ccncc2)nc2ccc(Br)cn12,0,176,98*
O=C(O)CSc1nnc2c(n1)[nH]c1ccccc12,3,159,-3
C=CCn1c(SCc2csc(-c3ccc(C)cc3)n2)nnc1-c1ccccc1OC,-12,423,99*
COc1ccc(CN2CCN(C(=O)c3cc(-c4cccnc4)nc4ccc(Cl)cc34)CC2)c(OC)c1OC,-5,236,1
CCCC(=O)NCc1nc2ccccc2n1CC(=O)c1ccccc1,1,113,-4
Cc1ccc(C(=O)CSc2nc(O)cc(=O)[nH]2)cc1C,4,228,.

# Screening results: PubChem BioAssay, several laboratories
